Values after ≈ are worked out from the molar mass of the structure shown.
Experiments:
[1] = Solubility of the compound in 0.01 M aqueous HCl; type: physicochemical
[2] = Intrinsic clearance in rat liver microsomes after 30 mins; type: ADME, Microsome; conditions: read-out: CLH
[3] = Solubility of the compound in simulated intestinal fluid; type: physicochemical
[4] = tested on: Rattus norvegicus; assay: Immunosuppressive activity in Lewis rat assessed as change in peripheral lymphocyte count at 1 mg/kg, po after 24 hrs relative to vehicle treated control; type: functional
Procedure, shortened: (§1)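 Female Lewis rats (N = 5/group) given one oral dose of 1 mg/kg (20% captisol, 1% HPMC, 1% pluronic F68, pH 2.1 with MSA); blood lymphocyte count and total plasma compound measured at 24 h; POC vs vehicle, ANOVA/Dunnett's test.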

[5] = biological target: T1, Sphingosine 1-phosphate receptor 1 (Homo sapiens, UniProt P21453); assay: Agonist activity at human S1P1 expressed in U2OS cells coexpressing eGFP assessed as receptor internalization after 1 hr by microscopic analysis relative to 1-(4-(6-benzylbenzofuran-2-yl)-3-fluorobenzyl)azetidine-3-carboxylic acid; type: functional, cell-based
Procedure, shortened: (§2)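 Human S1P1–eGFP fusion protein expressed in U2OS cells; agonism read as receptor internalization; EC50 derived, efficacy expressed relative to 1-(4-(6-benzylbenzofuran-2-yl)-3-fluorobenzyl)azetidine-3-carboxylic acid at 1.0 μM.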

[6] = Plasma concentration in Lewis rat at 1 mg/kg, po at 24 hrs; type: ADME, organism-based; design: dose 1 mg/kg, route oral; conditions: Lewis, plasma; procedure, shortened: as §1
[7] = Solubility of the compound in phosphate buffer saline at pH 7.4; type: physicochemical; conditions: phosphate buffered saline
[8] = biological target: T1, Sphingosine 1-phosphate receptor 1; assay: Agonist activity at human S1P1 expressed in U2OS cells coexpressing eGFP assessed as receptor internalization after 1 hr by microscopic analysis; type: functional, cell-based; procedure, shortened: as §2
[9] = Apparent permeability across pig LLC-PK1 cells; type: ADME, cell-based, Sus scrofa
Procedure, shortened: (§3)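 Permeability across porcine proximal tubule LLC-PK1 cell monolayers; apparent permeability (Papp) and efflux ratio determined.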

[10] = Efflux ratio of apparent permeability across pig LLC-PK1 cells; type: ADME, cell-based, Sus scrofa; procedure, shortened: as §3
[11] = biological target: Sphingosine 1-phosphate receptor 3 (Homo sapiens, UniProt Q99500); assay: Agonist activity at human S1P3 expressed in CHO-K1 cells coexpressing Gq/i5 assessed as intracellular calcium release by fluorimetry; type: functional, cell-based
Procedure, shortened: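 CHO-K1 cells expressing the human S1P receptor subtype plus chimeric Gq/i5; Ca2+ mobilization measured; efficacy relative to S1P at 0.20 μM; compounds not reaching >10% of control activity reported as > highest concentration tested.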

T1 sequence (P21453 whole entry, the tested form may be a part): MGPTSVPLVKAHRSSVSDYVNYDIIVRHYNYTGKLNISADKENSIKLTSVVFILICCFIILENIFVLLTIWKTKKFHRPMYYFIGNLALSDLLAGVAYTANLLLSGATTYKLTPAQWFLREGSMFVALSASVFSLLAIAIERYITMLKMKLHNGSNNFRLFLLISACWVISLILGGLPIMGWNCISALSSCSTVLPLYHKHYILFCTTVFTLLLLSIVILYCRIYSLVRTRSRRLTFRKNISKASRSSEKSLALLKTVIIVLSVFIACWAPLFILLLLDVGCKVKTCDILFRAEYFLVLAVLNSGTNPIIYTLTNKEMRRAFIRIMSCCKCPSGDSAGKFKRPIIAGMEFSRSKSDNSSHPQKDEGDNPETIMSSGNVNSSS
Chain of Sphingosine 1-phosphate receptor 3 (Q99500 whole entry): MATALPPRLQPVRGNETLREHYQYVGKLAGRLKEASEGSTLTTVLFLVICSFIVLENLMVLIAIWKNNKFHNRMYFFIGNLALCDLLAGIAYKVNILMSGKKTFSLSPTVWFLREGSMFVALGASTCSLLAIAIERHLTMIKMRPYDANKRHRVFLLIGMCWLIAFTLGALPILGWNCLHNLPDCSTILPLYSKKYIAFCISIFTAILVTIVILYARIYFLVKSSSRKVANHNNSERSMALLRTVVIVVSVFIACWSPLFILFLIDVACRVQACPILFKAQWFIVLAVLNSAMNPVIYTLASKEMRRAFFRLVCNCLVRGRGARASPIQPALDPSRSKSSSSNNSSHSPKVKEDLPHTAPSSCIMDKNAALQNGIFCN

SMILES	solubility [1]	microsomal CLint [2]	solubility [3]	Activity [4]	Efficacy [5]	concentration at 24 h [6]	solubility [7]	EC50 [8]	Papp [9]	efflux ratio [10]	EC50 [11]
COc1ccccc1C(=O)NC(=O)Nc1ccc(-c2ccccc2)c(C(F)(F)F)c1	< 1 µg/mL	15 µL/min/mg	23 µg/mL (≈ 55.5 µM)	-20%	110%	4.9 ng/mL	< 1 µg/mL	68 nM	< 1 ×10⁻⁶ cm/s		
COc1ccccc1C(=O)NC(=S)Nc1ccc(N2CCCCC2)c(Cl)c1	< 1 µg/mL	29 µL/min/mg	27 µg/mL (≈ 66.8 µM)		87%		< 1 µg/mL	430 nM	1.8 ×10⁻⁶ cm/s	1	> 25000 nM
COc1ccccc1C(=O)NC(=O)Nc1ccc(-c2ccccc2)c(C(C)C)c1	< 1 µg/mL	< 14 µL/min/mg	24 µg/mL (≈ 61.8 µM)	3%	120%	7 ng/mL	< 1 µg/mL	5.4 nM	1.2 ×10⁻⁶ cm/s	1	

From ChEMBL document CHEMBL2016555, “4-Methoxy-N-[2-(trifluoromethyl)biphenyl-4-ylcarbamoyl]nicotinamide: A Potent and Selective Agonist of S1P1” (ACS Med Chem Lett, 2011)
